Data set [1] addresses T1, PPM1G (Homo sapiens, UniProt O15355).
T1 sequence (O15355 1-546): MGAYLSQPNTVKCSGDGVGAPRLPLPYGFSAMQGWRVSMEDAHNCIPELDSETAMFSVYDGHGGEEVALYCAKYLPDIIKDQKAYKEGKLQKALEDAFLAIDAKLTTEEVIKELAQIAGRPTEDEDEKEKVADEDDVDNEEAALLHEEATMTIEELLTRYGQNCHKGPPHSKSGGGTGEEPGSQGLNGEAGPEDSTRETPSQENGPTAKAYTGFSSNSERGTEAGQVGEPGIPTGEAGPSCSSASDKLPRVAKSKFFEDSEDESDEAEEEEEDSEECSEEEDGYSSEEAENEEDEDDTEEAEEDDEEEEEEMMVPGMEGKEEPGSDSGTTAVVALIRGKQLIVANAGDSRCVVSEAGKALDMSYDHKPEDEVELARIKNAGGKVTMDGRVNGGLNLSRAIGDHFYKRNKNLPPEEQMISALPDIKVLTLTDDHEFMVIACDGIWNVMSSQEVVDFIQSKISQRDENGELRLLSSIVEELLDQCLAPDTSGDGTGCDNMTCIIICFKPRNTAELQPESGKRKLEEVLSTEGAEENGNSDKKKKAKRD
The data set is described as follows: Dephosphorylation of pp-ERK2 protein by PPM1G in vitro. It counts as biochemical. To be noted: 1.5 μM Cd^2+, 1 mM Mn^2+, pH 8.0, 37°C. The procedure, abridged: (§1)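 Recombinant doubly phosphorylated ERK2 as substrate in 0.05 M Tris/0.05 M Bis-Tris/0.1 M acetate, pH 8.0, 37°C, 1 mM Mn2+, with or without 1.5 µM Cd2+; reactions started by adding phosphatase, stopped by boiling in SDS buffer (100°C, 10 min); phospho-ERK (pT/pY) by Western blot; triplicate, mean ± standard error.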

The target in data set [2] is T2, striatum-enriched phosphatase (STEP) (Homo sapiens, UniProt P54829).
T2 sequence (P54829 1-565): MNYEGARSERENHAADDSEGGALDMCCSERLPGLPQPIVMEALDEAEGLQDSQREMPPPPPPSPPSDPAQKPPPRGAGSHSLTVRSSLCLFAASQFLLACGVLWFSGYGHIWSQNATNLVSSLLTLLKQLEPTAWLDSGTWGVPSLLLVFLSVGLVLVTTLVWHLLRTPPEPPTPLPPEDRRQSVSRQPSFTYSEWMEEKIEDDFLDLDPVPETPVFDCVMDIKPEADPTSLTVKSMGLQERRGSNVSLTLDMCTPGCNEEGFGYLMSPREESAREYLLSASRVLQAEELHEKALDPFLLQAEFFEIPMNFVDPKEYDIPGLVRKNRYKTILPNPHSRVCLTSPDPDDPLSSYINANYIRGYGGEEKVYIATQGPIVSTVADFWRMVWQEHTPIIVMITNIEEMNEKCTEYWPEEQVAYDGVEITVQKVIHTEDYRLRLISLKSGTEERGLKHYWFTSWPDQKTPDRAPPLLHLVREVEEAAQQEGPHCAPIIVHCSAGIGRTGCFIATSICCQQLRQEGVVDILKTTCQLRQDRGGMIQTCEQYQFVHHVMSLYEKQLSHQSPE
In words: Dephosphorylation of pp-ERK2 protein by STEP in vitro. Type of data set: biochemical. The conditions noted are these: 1.5 μM Cd^2+, pH 8.0, 37°C.

Data set [3] concerns the target T1, PPM1G. In words: PPM1G-catalyzed pNPP hydrolysis, metal ion activation and inhibition. To be noted: PPM1G wild type, Mn^2+ as variable substrate, pH 8.0, 25°C. Type of data set: biochemical. The procedure, abridged:
(§2)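 Recombinant N-terminal His-tagged human wild-type enzyme in pNPP buffer (0.05 M Tris/0.05 M Bis-Tris/0.1 M acetate), pH 8.0, 25°C. Metal activation: Mn2+ varied 1 to 100 mM with saturating pNPP (10-40 mM), EDTA stop, 405 nm, Michaelis-Menten fit. Inhibition: pNPP fixed at 20 mM, Mn2+ varied, Cd2+ at 0, 0.25, 0.5 and 1.0 µM; double-reciprocal analysis.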

Data set [4] deals with PPM1A-regulated ERK phosphorylation in HEK293 cells. In words: EGF-stimulated ERK phosphorylation in PPM1A-overexpressing HEK293 cells. Type of data set: cell-based, human. The conditions noted are these: HEK293, PPM1A overexpression, 1.5 μM Cd^2+, EGF 5 ng/ml 5 min. Put shortly: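 HEK293 in DMEM (25 mM glucose, 10% FBS, penicillin/streptomycin), 37°C, 5% CO2, transiently transfected with Flag-tagged phosphatase or control vector. 36 h post-transfection, serum-starved 12 h, 1.5 µM CdCl2 or none for 6 h, then EGF 5 ng/ml, 5 min, 37°C. Lysates immunoblotted for phospho-ERK or phospho-AKT Ser473; actin loading control; ≥3 experiments.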

Data set [5] deals with PPM1A D239K-regulated P38 and JNK-1 phosphorylation in HEK293 cells. It counts as cell-based, human. To be noted: HEK293, PPM1A D239K overexpression, 1.5 μM Cd^2+. The procedure, abridged: (§3)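 Transfected HEK293 (Flag-tagged wild-type PPM1A, D239K mutant, or control vector) starved 12 h at 36 h post-transfection, then exposed to 1.5 µM CdCl2 or none for 6 h before sorbitol (0.4 M, 20 min, 37°C). Phospho-P38 and phospho-JNK by immunoblotting of cleared lysates (equal protein, BCA); data from ≥3 experiments.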

Data set [6] concerns the target T1, PPM1G. The data set is described as follows: PPM1G-catalyzed hydrolysis of pp-ERK and pp-P38 phospho-peptides. It counts as biochemical. The conditions noted are these: pp-ERK and pp-P38 phospho-peptide substrates.
Another data set deals with T3, PPM1A D282A (Homo sapiens, UniProt P35813, D282A).
T3 sequence (P35813 1-382 D282A): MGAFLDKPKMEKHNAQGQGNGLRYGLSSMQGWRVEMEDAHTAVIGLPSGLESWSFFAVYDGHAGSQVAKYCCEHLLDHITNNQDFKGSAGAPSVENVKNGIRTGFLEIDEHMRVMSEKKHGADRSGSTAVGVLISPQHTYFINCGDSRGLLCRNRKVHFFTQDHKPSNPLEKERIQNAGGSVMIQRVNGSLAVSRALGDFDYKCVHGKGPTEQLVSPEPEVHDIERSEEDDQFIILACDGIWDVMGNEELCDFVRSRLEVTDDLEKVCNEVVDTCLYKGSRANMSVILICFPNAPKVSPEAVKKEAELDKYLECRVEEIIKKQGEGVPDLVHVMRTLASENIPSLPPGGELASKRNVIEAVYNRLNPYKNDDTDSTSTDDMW
The data set is described as follows: Dephosphorylation of pp-ERK2 protein by PPM1A D282A in vitro. The conditions noted are these: 1.5 μM Cd^2+. Type of data set: biochemical. The procedure, abridged: as §1

In a further data set the test system is PC12 cells. In words: Apoptosis assay in PC12 cells. Type of data set: cell-based. The conditions noted are these: 1.5 or 2.5 μM Cd^2+, 24 h.
Data set [7] deals with PPM1A-regulated P38 and JNK-1 phosphorylation in HEK293 cells. Type of data set: cell-based, human. The conditions noted are these: HEK293, PPM1A overexpression, 1.5 μM CdCl2 6 h, sorbitol 0.4 M 20 min. Put shortly: as §3
Data set [8] concerns the target T4, PPM1A (Homo sapiens, UniProt P35813).
T4 sequence (P35813 1-382): T3 sequence (P35813 1-382 D282A) with A282D
In words: Dephosphorylation of pp-ERK2 protein by PPM1A in vitro. It counts as biochemical. The conditions noted are these: 1.5 μM Cd^2+, 1 mM Mn^2+, pH 8.0, 37°C, wild-type PPM1A. Put shortly: as §1

Another data set concerns HEK293 cells. The data set is described as follows: Cell cycle assay in PPM1A-overexpressing HEK293 cells. Type of data set: cell-based, human. The conditions noted are these: HEK293, PPM1A overexpression, 1.5 μM Cd^2+, 24 h. The procedure, abridged:
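HEK293 transfected with Flag-PPM1A, serum-starved 12 h (36 h post-transfection), given 1.5 µM CdCl2 for 24 h with cycling restarted by 10% FBS medium. Cells fixed in 75% ethanol at 4°C overnight, resuspended in PBS with 0.1% NaN3, stained with propidium iodide (50 µg/ml); DNA content by flow cytometry, G2/M percentage; ≥3 repeats.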

The target in another data set is T5, PHLPP2 catalytic domain (Homo sapiens, UniProt Q6ZVD8).
T5 sequence (Q6ZVD8 784-1033): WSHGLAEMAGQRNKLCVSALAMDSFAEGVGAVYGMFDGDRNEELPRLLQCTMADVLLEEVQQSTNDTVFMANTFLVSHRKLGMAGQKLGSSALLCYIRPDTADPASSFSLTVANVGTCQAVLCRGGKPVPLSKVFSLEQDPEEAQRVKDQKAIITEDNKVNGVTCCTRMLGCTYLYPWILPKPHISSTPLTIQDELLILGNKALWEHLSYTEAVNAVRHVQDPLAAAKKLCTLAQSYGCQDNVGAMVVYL
The data set is described as follows: Cadmium inhibition assay of PHLPP2 catalytic domain. It counts as biochemical. To be noted: pNPP, pH 8.0, 25°C. Put shortly:
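His-tagged human PHLPP2 catalytic domain (residues 784-1033) expressed from pET-30a; pNPP hydrolysis in 0.05 M Tris, 0.05 M Bis-Tris, 0.1 M acetate, pH 8.0, 25°C, stopped with 0.5 M EDTA pH 10.0; p-nitrophenol at 405 nm.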

A further data set has as its target T6, PPM1A D239K (Homo sapiens, UniProt P35813, D239K).
T6 sequence (P35813 1-382 D239K): T3 sequence (P35813 1-382 D282A) with D239K, A282D
The data set is described as follows: Dephosphorylation of pp-ERK2 protein by PPM1A D239K in vitro. Type of data set: biochemical. To be noted: 1.5 μM Cd^2+. The procedure, abridged:
as §1

Data set [9] concerns the target T4, PPM1A. In words: PPM1A-catalyzed pNPP hydrolysis, metal ion activation and inhibition. Type of data set: biochemical. The conditions noted are these: PPM1A wild type, Mn^2+ as variable substrate, pH 8.0, 25°C. The procedure, abridged: as §2
The target in data set [10] is T4, PPM1A. In words: PPM1A-catalyzed hydrolysis of pp-ERK and pp-P38 phospho-peptides. It counts as biochemical. The conditions noted are these: pp-ERK and pp-P38 phospho-peptide substrates.
A further data set addresses PP2A (Homo sapiens, UniProt P67775). In words: Cadmium inhibition assay of PP2A. It counts as biochemical. To be noted: pNPP, pH 8.0, 25°C. The procedure, abridged: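 Commercial PP2A assayed on pNPP in 0.05 M Tris/0.05 M Bis-Tris/0.1 M acetate at pH 8.0 and 25°C; EDTA (0.5 M, pH 10.0) stop; p-nitrophenol at 405 nm.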
In data set [11] the test system is PC12 cells overexpressing PPM1A D239K. In words: Apoptosis assay in PC12 cells overexpressing PPM1A D239K. To be noted: overexpression of Cd^2+ insensitive mutant D239K; 1.5 and 2.5 μM, 24 h. It counts as cell-based.

Consider one molecule from publication PMC3730172 (Scientific Reports, 2013).

Positions count from the first letter of the chain named. “And” between values parts separate entries of the source, which are not always exact repeats. Identical values can stand only once.

Sequence of PP2A (P67775 whole entry): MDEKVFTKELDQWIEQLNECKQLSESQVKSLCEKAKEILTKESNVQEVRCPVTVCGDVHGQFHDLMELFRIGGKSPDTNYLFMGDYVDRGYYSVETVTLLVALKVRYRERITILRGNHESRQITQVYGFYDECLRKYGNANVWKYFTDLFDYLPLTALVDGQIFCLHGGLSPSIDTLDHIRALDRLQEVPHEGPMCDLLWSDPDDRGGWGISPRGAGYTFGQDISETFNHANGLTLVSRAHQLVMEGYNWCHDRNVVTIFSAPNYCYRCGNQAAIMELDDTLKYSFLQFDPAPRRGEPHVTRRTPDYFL
Sequence of PP2A (P30153 2-589 partner limits assumed): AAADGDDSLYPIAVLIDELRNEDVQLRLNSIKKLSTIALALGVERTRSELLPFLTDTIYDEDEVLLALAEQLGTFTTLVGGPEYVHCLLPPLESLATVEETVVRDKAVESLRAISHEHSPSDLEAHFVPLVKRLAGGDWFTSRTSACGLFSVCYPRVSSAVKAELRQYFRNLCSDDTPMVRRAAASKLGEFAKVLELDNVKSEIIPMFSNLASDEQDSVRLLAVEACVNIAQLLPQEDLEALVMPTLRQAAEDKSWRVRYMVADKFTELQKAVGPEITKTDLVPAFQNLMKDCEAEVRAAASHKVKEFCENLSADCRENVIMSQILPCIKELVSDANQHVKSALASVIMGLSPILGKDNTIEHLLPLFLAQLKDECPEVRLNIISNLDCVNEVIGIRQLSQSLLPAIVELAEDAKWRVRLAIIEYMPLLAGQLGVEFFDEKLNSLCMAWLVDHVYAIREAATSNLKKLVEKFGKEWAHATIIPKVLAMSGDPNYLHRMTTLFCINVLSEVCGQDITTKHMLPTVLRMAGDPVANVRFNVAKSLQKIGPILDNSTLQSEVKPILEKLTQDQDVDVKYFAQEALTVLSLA

Usually Ki stands for the equilibrium dissociation constant of an inhibitor or competing ligand from its target. A word on the IC50: it is the concentration at which inhibition is half-maximal. A higher IC50 goes with weaker potency in that assay. For `[Cd+2]` [Cd^2+, cadmium], the “effect on dephosphorylation of phospho-ERK” value on PPM1G [1] was “substantially blocked”; in data set [2] it was “no effect”; on PPM1A D282A, “minimally affected”; at PPM1A [8] it was “substantially blocked”; at PPM1A D239K it was “minimally affected”. The Ki on PPM1G [3] is < 1000 nM and ~1000 nM; at PPM1A [9], < 1000 nM and ~1000 nM. Further, the “effect on PPM1A reduction of EGF-induced ERK phosphorylation” value in data set [4] was “reversed”. Further, in data set [5], the “effect on D239K block of sorbitol-induced P38 and JNK-1 phosphorylation” value is listed as “much weaker effects”. Moreover, the IC50 result was “low micromolar range” at PPM1G [6], 3 mM against PHLPP2 catalytic domain, “low micromolar range” against PPM1A [10] and 130 µM on PP2A. Moreover, the PC12 cell apoptosis result is reported as “induced” in the data set with PC12 cells and “did not promote” in [11]. Also, the “effect on PPM1A block of sorbitol-induced P38 and JNK-1 phosphorylation” value in data set [7] is “drastically reversed”. Also, the “effect on PPM1A-induced increase in proportion of cells in G2/M” value in the data set with HEK293 cells is recorded as “greatly reversed”.
